Results published in ChEMBL document CHEMBL4130401, “Thalassosamide, a Siderophore Discovered from the Marine-Derived Bacterium Thalassospira profundimaris” (J Nat Prod, 2017).
Values after ≈ are worked out from the molar mass of the structure shown. Active and inactive are the calls of the source. No cut-off for these calls is given here.

Assays:
[1] = Metal chelating activity assessed as Fe3+-compound complex formation at 5 to 1280 uM after 3 hrs by chrome azural S assay
Summary of the method: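 Modified CAS assay: CTAB–CAS–Fe(III) reagent in MES buffer pH 5.6 mixed 1:1 with compound or deferoxamine mesylate in water, final concentrations 1.28 mM to 5 μM; incubated 37 °C, 3 h; colour change judged visually or absorbance change recorded.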

[2] = tested on: Pseudomonas aeruginosa; assay: Antibacterial activity against Pseudomonas aeruginosa ATCC 27853 infected in mouse assessed as reduction in bacterial load in thigh at 80 to 160 mg/kg, ip administered as single dose measured after 6 hrs by time kill assay; assay type: functional, organism-based
Summary of the method: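 Neutropenic murine thigh infection with P. aeruginosa grown, subcultured and quantified in Mueller-Hinton broth/agar; single intraperitoneal dose (80 or 160 mg/kg) given 1 h after infection; groups of two treated and two untreated mice euthanized at 0–6 h post-dose; thigh CFU counted; mean and standard deviation from four thighs of two mice.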

[3] = tested on: Pseudomonas aeruginosa; assay: Antibacterial activity against Pseudomonas aeruginosa ATCC 27853 measured after 18 hrs by dilution susceptibility test; assay type: functional
Summary of the method: (§1)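 Broth dilution MIC for aerobic bacteria; compound dissolved in DMSO, serially diluted to 10 concentrations (0.25–128 μg/mL); gentamicin positive control; triplicate; six untreated media controls per plate; 35 °C for 18 h; MIC = lowest concentration preventing visible growth.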

[4] = tested on: Escherichia coli; assay: Antibacterial activity against Escherichia coli ATCC 25922 measured after 18 hrs by dilution susceptibility test; assay type: functional; summary of the method: as §1
[5] = tested on: Pseudomonas aeruginosa; assay: Antibiofilm activity against Pseudomonas aeruginosa ATCC 27853 at 16 to 64 ug/ml by crystal violet microtiter method; assay type: functional, organism-based
[6] = tested on: Pseudomonas aeruginosa; assay: Antibiofilm activity against Pseudomonas aeruginosa ATCC 27853 at 16 to 64 ug/ml in presence of gentamycin by crystal violet microtiter method; assay type: functional, organism-based
[7] = tested on: Mus musculus; assay: Toxicity in mouse at 80 to 160 mg/kg, ip administered as single dose; assay type: organism-based; conditions: in vivo

Molecule	Activity [1]	Activity [2]	MIC ([3]; ATCC 27853, 18 h) [µg/mL]	MIC ([4]; ATCC 25922, 18 h) [µg/mL]	Activity [5]	Activity [6]	Activity [7]	MIC [3] [µg/mL]	MIC [4] [µg/mL]
CC(=O)N(O)CCCCCNC(=O)CCC(=O)N(O)CCCCCNC(=O)CCC(=O)N(O)CCCCCN	Active								
C[C@@H]1CC(=O)N(O)CCCC[C@@H](NC(=O)CCC(=O)O)C(=O)O[C@H](C)CC(=O)N(O)CCCC[C@@H](NC(=O)CCC(=O)O)C(=O)O[C@H](C)CC(=O)N(O)CCCC[C@@H](NC(=O)CCC(=O)O)C(=O)O1	Active	Active	64 (≈ 64.6 µM)	64 (≈ 64.6 µM)	inactive	inactive	Non-Toxic		
GENTAMICIN								4	4
